From ChEMBL document CHEMBL3272330, “Synthesis and antimineralocorticoid activities of some 7alpha-cyano and 7alpha-alkoxycarbonylamino steroidal spirolactones” (1976)
Active and inactive are the calls of the source. No cut-off for these calls is given here.

How the values were obtained:
Rattus norvegicus [1] = assay: In vivo inhibition of deoxycorticosterone acetate-induced urinary electrolyte effect in sc dosed adrenalectomized rat measured over 4 hrs; type: functional, Urine
How it was run: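 Groups of four adrenalectomized rats (150-200 g) were pretreated sc with 12 µg deoxycorticosterone acetate plus 2.5 ml isotonic saline, then dosed subcutaneously with test compound. The assay ran 4 h. MED (mg/rat) is the dose giving 50% inhibition of the DCA-induced increase in urinary Na/K ratio.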

Rattus norvegicus [2] = assay: In vivo inhibition of deoxycorticosterone acetate-induced urinary electrolyte effect in ig dosed adrenalectomized rat measured over 4 hrs; type: functional, Urine
How it was run: (§1)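 Adrenalectomized rats (150-200 g) in groups of four each received 12 µg deoxycorticosterone acetate and 2.5 ml isotonic saline sc before intragastric test compound, with 2.4 mg/rat as the standard level. Urine was collected over 4 h. The value is the median effective dose (mg/rat) giving 50% inhibition of the DCA-induced rise in urinary Na/K ratio.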

Rattus norvegicus [3] = assay: In vivo inhibition of deoxycorticosterone acetate-induced urinary electrolyte effect in po dosed adrenalectomized rat measured over 4 hrs; type: functional, organism-based; settings: Urine; how it was run: as §1

SMILES	MED50 (Rattus norvegicus [1]) [mg]	MED50 (Rattus norvegicus [2]) [mg]	inhibition (Rattus norvegicus [3])
C[C@]12CCC(=O)C=C1C[C@@H](N=C=O)[C@@H]1[C@@H]2CC[C@@]2(C)[C@H]1CC[C@@]21CCC(=O)O1	>2.4	>2.4	
COC(=O)N[C@@H]1CC2=CC(=O)CC[C@]2(C)[C@H]2CC[C@@]3(C)[C@@H](CC[C@@]34CCC(=O)O4)[C@H]12	0.79	2	
C[C@]12C=CC(=O)C=C1C[C@@H](C#N)[C@@H]1[C@@H]2CC[C@@]2(C)[C@H]1CC[C@@]21CCC(=O)O1	2.3	>2.4	inactive
CCOC(=O)N[C@@H]1CC2=CC(=O)CC[C@]2(C)[C@H]2CC[C@@]3(C)[C@@H](CC[C@@]34CCC(=O)O4)[C@H]12	>2.4	>2.4	
C[C@]12CCC(=O)C=C1C[C@@H](C#N)[C@@H]1[C@@H]2CC[C@@]2(C)[C@H]1CC[C@@]2(O)CCC(=O)[O-].[K+]		2.3	inactive
C[C@]12CC[C@H]3[C@@H]([C@H](C#N)CC4=CC(=O)CC[C@@H]43)[C@@H]1CC[C@@]21CCC(=O)O1	1.3	>2.4	
C[C@]12CCC(=O)C=C1C[C@@H](C#N)[C@@H]1[C@@H]2CC[C@@]2(C)[C@H]1CC[C@@]21CCC(=O)O1	0.39	>2.4	
